Measured values taken from ChEMBL document CHEMBL5303300, “EUbOPEN Chemogenomics Library - Multiplex” (2023).
Several values for one entry are separate records, joined by “and”; a condition that tells them apart may be missing. Equal values may be shown once.

Tested on: U2OS
Assay: Multiplex assay against U2OS
Assay type: toxicity, cell-based
Details: human, number of replicates 2
Method in brief: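 With compound added, live cells were imaged on a CQ1 microscope at 37°C and 5% CO2; staining with Hoechst33342, BioTracker Green Microtubule Cytoskeleton Dye, MitoTracker Red and Annexin V Alexa Fluor 680 had been done at seeding. The CellPathfinder machine-learning gating scheme split cells into Hoechst high-intensity objects or normal cells, normal cells into healthy, pyknosed or fragmented nuclei, and pyknosed cells into mitotic or apoptotic. The tubulin, mitochondrial-mass and membrane-permeability phenotypes are per cents of healthy-nucleus cells.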

[1] = 12 h, 1 µM, compound concentration 1 uM
[2] = 12 h, 10 µM, compound concentration 10 uM
[3] = 24 h, 1 µM, compound concentration 1 uM
[4] = 24 h, 10 µM, compound concentration 10 uM
[5] = 48 h, 1 µM, compound concentration 1 uM
[6] = 48 h, 10 µM, compound concentration 10 uM

With `CCCNc1ccc2ncc(-c3ccncc3)n2n1` the “Population Apoptotic (%)” value [1] was 60% and 74%, the “Population Healthy Nuclei (%)” value [1] was 58% and 81% and the “Population Hoechst High Intensity Objects (%)” value [1] was 0%. For the same compound, the “Population Membrane Permeable-Phenotype (%)” value [1] was 11% and 2%, the “Population Mitochondria Different-Phenotype (%)” value [1] was 11% and 0% and the “Population Mitotic Cells (%)” value [1] was 40% and 25%. For the same compound, the “Population Normal (%)” value [1] was 100%, the “Population Pyknosed Nuclei (%)” value [1] was 17% and 14% and the “Population Tubulin-Different-Phenotype (%)” value [1] was 76% and 86%. For the same compound, the “Population Apoptotic (%)” value [2] was 81% and 78%, the “Population Healthy Nuclei (%)” value [2] was 35% and 57% and the “Population Hoechst High Intensity Objects (%)” value [2] was 0% and 1%. The “Population Membrane Permeable-Phenotype (%)” value [2] was 6% and 8%, the “Population Mitochondria Different-Phenotype (%)” value [2] was 6% and 3% and the “Population Mitotic Cells (%)” value [2] was 18% and 22%. For the same compound, the “Population Normal (%)” value [2] was 100% and 98%, the “Population Pyknosed Nuclei (%)” value [2] was 24% and 33% and the “Population Tubulin-Different-Phenotype (%)” value [2] was 68% and 60%. The “Population Apoptotic (%)” value [3] was 66% and 87%, the “Population Healthy Nuclei (%)” value [3] was 71% and 89% and the “Population Hoechst High Intensity Objects (%)” value [3] was 0%. For the same compound, the “Population Membrane Permeable-Phenotype (%)” value [3] was 10% and 3%, the “Population Mitochondria Different-Phenotype (%)” value [3] was 3% and 1% and the “Population Mitotic Cells (%)” value [3] was 33% and 12%. For the same compound, the “Population Normal (%)” value [3] was 100% and 99%, the “Population Pyknosed Nuclei (%)” value [3] was 7% and the “Population Tubulin-Different-Phenotype (%)” value [3] was 76% and 88%. For the same compound, the “Population Apoptotic (%)” value [4] was 78% and 90%, the “Population Healthy Nuclei (%)” value [4] was 26% and 53% and the “Population Hoechst High Intensity Objects (%)” value [4] was 0% and 2%. For the same compound, the “Population Membrane Permeable-Phenotype (%)” value [4] was 16% and 7%, the “Population Mitochondria Different-Phenotype (%)” value [4] was 8% and 7% and the “Population Mitotic Cells (%)” value [4] was 21% and 9%. For the same compound, the “Population Normal (%)” value [4] was 100% and 97%, the “Population Pyknosed Nuclei (%)” value [4] was 31% and 33% and the “Population Tubulin-Different-Phenotype (%)” value [4] was 66% and 69%. For the same compound, the “Population Apoptotic (%)” value [5] was 57% and 66%, the “Population Healthy Nuclei (%)” value [5] was 71% and 88% and the “Population Hoechst High Intensity Objects (%)” value [5] was 0%. The “Population Membrane Permeable-Phenotype (%)” value [5] was 6% and 3%, the “Population Mitochondria Different-Phenotype (%)” value [5] was 6% and 2% and the “Population Mitotic Cells (%)” value [5] was 42% and 33%. The “Population Normal (%)” value [5] was 100%, the “Population Pyknosed Nuclei (%)” value [5] was 11% and 7% and the “Population Tubulin-Different-Phenotype (%)” value [5] was 69% and 86%. The “Population Apoptotic (%)” value [6] was 81% and 78%, the “Population Healthy Nuclei (%)” value [6] was 23% and 37% and the “Population Hoechst High Intensity Objects (%)” value [6] was 0% and 1%. For the same compound, the “Population Mitochondria Different-Phenotype (%)” value [6] was 23% and 8%, the “Population Mitotic Cells (%)” value [6] was 18% and 21% and the “Population Normal (%)” value [6] was 100% and 98%. For the same compound, the “Population Pyknosed Nuclei (%)” value [6] was 29% and 51% and the “Population Tubulin-Different-Phenotype (%)” value [6] was 46% and 62%.
